From ChEMBL document CHEMBL2203006, “Design, synthesis and pharmacological evaluation of 4-(piperazin-1-yl methyl)-N₁-arylsulfonyl indole derivatives as 5-HT₆ receptor ligands” (Bioorg Med Chem Lett, 2012)
The source made the active and inactive calls. The calls are words filed in the database; no cut-off is given here.

Tests used:
[1] = AUCt in Wistar rat at 10 mg/kg, po; format: ADME, organism-based; parameters: dose 10 mg/kg, route oral; conditions: plasma
Summary of the method: (§1)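 Fasted male Wistar rats were dosed orally at 10 mg/kg in water for injection (10 mL/kg). Parameters come from the plasma concentration-time profile.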

[2] = Oral bioavailability in Wistar rat at 10 mg/kg; format: ADME, organism-based; conditions: in vivo; summary of the method: as §1
[3] = Tmax in Wistar rat at 10 mg/kg, po; format: ADME, organism-based; parameters: dose 10 mg/kg, route oral; conditions: in vivo; summary of the method: as §1
[4] = Cmax in Wistar rat at 10 mg/kg, po; format: ADME, organism-based; parameters: dose 10 mg/kg, route oral; conditions: in vivo; summary of the method: as §1
[5] = Clearance in Wistar rat at 5 to 10 mg/kg, iv; format: ADME, organism-based; parameters: dose 5-10 mg/kg, route intravenous; conditions: in vivo
Summary of the method: (§2)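 Fasted male Wistar rats were dosed intravenously in water for injection at 2 mL/kg. Parameters come from the plasma profile.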

[6] = Apparent volume of distribution in Wistar rat at 5 to 10 mg/kg, iv; format: ADME, organism-based; parameters: dose 5-10 mg/kg, route intravenous; conditions: in vivo, read-out: Vz; summary of the method: as §2
[7] = Half life in Wistar rat at 5 to 10 mg/kg, iv; format: ADME, organism-based; parameters: dose 5-10 mg/kg, route intravenous; conditions: in vivo; summary of the method: as §2
[8] = Drug metabolism in Wistar rat liver microsomes at 2.5 uM after 0.5 hrs; format: ADME, Microsome; conditions: read-out: Drug metabolism
[9] = Drug metabolism in human liver microsomes at 2.5 uM after 0.5 hrs; format: ADME, Microsome; conditions: read-out: Drug metabolism
Cytochrome P450 2D6 = Cytochrome P450 2D6 (Homo sapiens, UniProt P10635); assay: Inhibition of CYP2D6 in human liver microsomes using dextromethorphan as substrate after 10 mins in presence of NADPH; format: ADME, Microsome
Cytochrome P450 3A4 = Cytochrome P450 3A4 (Homo sapiens, UniProt P08684); assay: Inhibition of CYP3A4 in human liver microsomes using midazolam as substrate after 5 mins in presence of NADPH; format: ADME, Microsome
hERG (KCNH2) = hERG (KCNH2) (Homo sapiens, UniProt Q12809); assay: Inhibition of human ERG at 1 uM by radioligand displacement assay
hERG (KCNH2), sequence (Q12809 whole entry): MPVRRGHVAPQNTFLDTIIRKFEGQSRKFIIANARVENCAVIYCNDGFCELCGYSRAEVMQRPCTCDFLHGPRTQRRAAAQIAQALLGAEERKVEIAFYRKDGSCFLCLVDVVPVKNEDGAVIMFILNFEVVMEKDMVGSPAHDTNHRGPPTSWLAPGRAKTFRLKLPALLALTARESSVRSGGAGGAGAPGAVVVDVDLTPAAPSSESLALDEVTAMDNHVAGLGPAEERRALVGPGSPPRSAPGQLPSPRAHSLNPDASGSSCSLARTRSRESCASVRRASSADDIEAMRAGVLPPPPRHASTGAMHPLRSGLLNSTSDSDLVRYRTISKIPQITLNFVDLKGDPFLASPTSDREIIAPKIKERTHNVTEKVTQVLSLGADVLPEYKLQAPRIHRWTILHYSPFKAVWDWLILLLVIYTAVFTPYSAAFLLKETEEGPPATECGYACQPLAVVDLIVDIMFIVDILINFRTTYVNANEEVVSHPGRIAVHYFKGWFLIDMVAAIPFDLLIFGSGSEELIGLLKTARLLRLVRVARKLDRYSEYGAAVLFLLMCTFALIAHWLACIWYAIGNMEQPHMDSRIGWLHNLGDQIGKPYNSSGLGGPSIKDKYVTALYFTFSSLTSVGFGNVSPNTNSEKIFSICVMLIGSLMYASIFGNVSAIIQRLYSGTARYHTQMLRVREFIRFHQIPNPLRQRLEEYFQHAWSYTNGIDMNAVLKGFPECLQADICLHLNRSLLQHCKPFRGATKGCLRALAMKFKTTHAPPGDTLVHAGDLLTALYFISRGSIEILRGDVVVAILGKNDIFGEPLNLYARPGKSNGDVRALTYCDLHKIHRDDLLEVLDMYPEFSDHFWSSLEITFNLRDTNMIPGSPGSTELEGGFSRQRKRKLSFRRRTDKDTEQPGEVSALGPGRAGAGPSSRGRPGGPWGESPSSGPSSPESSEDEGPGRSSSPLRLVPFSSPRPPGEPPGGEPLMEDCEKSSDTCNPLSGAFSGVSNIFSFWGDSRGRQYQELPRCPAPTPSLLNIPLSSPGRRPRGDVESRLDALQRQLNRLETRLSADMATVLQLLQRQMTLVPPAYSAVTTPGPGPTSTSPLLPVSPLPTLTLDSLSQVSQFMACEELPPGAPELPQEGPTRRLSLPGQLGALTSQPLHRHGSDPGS
Summary of the method: (§3)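 Single-concentration screen at 1 µM. Percent inhibition was measured by competitive displacement of each target's radioligand.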

[10] = target: Sodium-dependent serotonin transporter (Homo sapiens) (UniProt P31645); assay: Inhibition of SERT at 1 uM by radioligand displacement assay; summary of the method: as §3
Sodium-dependent serotonin transporter (Homo sapiens), sequence (P31645 whole entry, looked up): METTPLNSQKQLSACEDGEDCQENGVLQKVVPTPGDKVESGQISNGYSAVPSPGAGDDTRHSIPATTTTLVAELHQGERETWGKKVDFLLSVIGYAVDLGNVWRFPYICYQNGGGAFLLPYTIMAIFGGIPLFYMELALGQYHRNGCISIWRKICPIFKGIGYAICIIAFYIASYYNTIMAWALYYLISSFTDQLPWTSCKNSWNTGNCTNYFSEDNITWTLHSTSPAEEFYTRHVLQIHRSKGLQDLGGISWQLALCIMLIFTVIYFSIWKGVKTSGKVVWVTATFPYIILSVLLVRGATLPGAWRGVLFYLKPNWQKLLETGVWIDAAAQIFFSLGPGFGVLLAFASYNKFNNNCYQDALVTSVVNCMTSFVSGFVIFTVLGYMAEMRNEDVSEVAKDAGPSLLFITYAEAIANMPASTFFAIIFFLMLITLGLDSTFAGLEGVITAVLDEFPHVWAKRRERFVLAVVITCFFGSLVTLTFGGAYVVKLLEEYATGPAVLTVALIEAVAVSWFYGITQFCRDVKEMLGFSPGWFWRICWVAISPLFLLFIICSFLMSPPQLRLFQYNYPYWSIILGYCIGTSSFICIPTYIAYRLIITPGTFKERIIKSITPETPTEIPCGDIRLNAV

[11] = target: Histamine H1 receptor (Homo sapiens) (UniProt P35367); assay: Inhibition of histamine H1 receptor at 1 uM by radioligand displacement assay; summary of the method: as §3
Histamine H1 receptor (Homo sapiens), sequence (P35367 whole entry): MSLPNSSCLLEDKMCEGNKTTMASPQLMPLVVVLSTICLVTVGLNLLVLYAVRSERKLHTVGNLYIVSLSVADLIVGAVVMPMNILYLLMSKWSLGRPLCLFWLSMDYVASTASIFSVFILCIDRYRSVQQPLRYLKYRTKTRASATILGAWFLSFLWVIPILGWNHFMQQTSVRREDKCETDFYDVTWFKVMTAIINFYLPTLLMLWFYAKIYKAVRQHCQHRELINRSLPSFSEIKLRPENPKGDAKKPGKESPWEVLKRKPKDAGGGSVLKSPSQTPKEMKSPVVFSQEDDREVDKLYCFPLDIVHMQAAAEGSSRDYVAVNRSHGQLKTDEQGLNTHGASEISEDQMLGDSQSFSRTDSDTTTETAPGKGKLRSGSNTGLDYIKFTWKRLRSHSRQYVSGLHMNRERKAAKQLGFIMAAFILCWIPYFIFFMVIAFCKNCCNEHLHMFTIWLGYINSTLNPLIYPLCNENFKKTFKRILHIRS

[12] = target: Sodium-dependent noradrenaline transporter (Homo sapiens) (UniProt P23975); assay: Inhibition of NET at 1 uM by radioligand displacement assay; summary of the method: as §3
Sodium-dependent noradrenaline transporter (Homo sapiens), sequence (P23975 whole entry): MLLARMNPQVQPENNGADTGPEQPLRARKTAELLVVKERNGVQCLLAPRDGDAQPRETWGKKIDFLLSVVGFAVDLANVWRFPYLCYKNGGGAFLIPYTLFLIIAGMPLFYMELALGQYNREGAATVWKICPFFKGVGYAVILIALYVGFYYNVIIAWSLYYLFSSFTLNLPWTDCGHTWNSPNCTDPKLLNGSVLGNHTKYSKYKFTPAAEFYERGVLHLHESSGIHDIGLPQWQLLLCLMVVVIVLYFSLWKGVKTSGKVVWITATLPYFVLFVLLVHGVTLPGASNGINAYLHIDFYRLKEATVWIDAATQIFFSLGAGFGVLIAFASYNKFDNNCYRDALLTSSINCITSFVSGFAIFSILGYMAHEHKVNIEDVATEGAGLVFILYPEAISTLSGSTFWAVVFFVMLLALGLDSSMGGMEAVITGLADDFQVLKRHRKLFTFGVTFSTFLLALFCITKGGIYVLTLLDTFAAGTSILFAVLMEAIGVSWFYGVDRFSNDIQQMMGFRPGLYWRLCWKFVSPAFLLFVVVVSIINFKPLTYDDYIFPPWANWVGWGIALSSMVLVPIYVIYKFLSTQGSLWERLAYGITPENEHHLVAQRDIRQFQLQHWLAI

[13] = target: D(3) dopamine receptor (Homo sapiens) (UniProt P35462); assay: Inhibition of dopamine D3 receptor at 1 uM by radioligand displacement assay; summary of the method: as §3
D(3) dopamine receptor (Homo sapiens), sequence (P35462 whole entry): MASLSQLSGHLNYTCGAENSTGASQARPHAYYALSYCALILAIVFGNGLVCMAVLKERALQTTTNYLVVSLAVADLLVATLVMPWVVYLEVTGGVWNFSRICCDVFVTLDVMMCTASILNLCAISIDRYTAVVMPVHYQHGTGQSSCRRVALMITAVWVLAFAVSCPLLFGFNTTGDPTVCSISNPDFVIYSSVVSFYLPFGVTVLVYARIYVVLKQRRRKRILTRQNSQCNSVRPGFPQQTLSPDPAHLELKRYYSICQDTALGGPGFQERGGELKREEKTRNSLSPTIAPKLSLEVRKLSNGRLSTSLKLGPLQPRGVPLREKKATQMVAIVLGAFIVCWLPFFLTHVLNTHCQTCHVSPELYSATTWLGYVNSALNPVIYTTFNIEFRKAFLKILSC

[14] = target: Sodium-dependent dopamine transporter (Homo sapiens) (UniProt Q01959); assay: Inhibition of DAT at 1 uM by radioligand displacement assay; summary of the method: as §3
Sodium-dependent dopamine transporter (Homo sapiens), sequence (Q01959 whole entry): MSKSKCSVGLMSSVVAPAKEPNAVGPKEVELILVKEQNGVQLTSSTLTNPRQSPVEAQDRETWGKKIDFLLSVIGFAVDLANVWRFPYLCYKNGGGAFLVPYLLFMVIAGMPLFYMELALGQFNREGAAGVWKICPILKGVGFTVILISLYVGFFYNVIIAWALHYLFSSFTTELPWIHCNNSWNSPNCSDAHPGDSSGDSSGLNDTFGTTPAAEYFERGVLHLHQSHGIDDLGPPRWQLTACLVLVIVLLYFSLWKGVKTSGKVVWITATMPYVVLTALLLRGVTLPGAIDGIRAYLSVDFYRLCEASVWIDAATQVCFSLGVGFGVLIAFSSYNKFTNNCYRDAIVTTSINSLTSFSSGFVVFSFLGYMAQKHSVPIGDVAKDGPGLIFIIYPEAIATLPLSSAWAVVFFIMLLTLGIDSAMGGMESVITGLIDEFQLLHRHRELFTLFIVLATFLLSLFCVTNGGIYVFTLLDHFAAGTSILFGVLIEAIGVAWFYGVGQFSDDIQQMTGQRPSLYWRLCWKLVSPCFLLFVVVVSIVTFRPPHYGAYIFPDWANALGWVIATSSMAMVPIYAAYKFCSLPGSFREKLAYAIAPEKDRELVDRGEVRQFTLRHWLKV

[15] = target: D(2) dopamine receptor (Homo sapiens) (UniProt P14416); assay: Inhibition of dopamine D2 receptor at 1 uM by radioligand displacement assay; summary of the method: as §3
D(2) dopamine receptor (Homo sapiens), sequence (P14416 whole entry): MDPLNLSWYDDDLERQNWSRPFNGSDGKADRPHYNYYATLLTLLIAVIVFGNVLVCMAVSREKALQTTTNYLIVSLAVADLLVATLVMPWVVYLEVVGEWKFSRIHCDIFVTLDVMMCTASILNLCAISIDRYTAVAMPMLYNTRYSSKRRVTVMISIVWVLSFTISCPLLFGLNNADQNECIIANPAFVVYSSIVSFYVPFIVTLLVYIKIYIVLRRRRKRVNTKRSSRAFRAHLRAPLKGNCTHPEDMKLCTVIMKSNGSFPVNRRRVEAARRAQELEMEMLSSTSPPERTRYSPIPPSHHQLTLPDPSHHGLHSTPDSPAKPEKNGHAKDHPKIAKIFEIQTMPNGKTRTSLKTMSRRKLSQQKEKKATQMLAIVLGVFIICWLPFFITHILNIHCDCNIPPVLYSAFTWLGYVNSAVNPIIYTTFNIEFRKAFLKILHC

[16] = target: T1, 5-hydroxytryptamine receptor 3A (Homo sapiens) (UniProt P46098); assay: Inhibition of 5HT3 receptor at 1 uM by radioligand displacement assay; summary of the method: as §3
T1 sequence (whole entry): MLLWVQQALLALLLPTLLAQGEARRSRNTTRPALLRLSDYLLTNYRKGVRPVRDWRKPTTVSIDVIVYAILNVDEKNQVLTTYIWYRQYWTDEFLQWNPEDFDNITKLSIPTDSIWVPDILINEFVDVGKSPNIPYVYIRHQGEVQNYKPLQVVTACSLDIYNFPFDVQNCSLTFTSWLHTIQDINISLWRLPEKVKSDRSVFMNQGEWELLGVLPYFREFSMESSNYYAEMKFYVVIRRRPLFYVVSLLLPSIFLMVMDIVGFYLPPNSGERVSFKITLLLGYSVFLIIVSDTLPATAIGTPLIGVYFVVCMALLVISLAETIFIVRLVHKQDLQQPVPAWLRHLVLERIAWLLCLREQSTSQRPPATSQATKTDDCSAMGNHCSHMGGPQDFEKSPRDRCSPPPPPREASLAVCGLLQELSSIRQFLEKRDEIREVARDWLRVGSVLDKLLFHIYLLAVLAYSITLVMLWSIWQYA

[17] = target: 5-hydroxytryptamine receptor 2A (Homo sapiens) (UniProt P28223); assay: Inhibition of 5HT2A receptor at 1 uM by radioligand displacement assay; summary of the method: as §3
5-hydroxytryptamine receptor 2A (Homo sapiens), sequence (P28223 whole entry): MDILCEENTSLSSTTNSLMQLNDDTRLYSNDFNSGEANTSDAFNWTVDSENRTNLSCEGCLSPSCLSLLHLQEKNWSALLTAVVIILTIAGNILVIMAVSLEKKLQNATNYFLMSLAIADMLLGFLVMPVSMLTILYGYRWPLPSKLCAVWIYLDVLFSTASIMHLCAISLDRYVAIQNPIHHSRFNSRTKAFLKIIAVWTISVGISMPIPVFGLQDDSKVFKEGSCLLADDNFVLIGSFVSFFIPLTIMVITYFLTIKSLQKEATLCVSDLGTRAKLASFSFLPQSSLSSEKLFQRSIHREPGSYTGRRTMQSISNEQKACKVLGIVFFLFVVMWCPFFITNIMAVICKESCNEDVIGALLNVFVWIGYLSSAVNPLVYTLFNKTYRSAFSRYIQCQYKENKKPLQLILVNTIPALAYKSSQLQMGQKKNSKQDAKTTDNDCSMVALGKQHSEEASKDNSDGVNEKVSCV

[18] = target: T2, 5-hydroxytryptamine receptor 6 (Homo sapiens, UniProt P50406); assay: Antagonist activity at recombinant human 5HT6 receptor expressed in CHO cells assessed as inhibition of 5HT-stimulated cAMP accumulation after 4 hrs by luciferase reporter gene assay relative to control; format: functional, cell-based
[19] = target: T2, 5-hydroxytryptamine receptor 6; assay: Antagonist activity at recombinant human 5HT6 receptor expressed in CHO cells assessed as inhibition of 5HT-stimulated cAMP accumulation after 4 hrs by luciferase reporter gene assay; format: functional, cell-based
Summary of the method: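 Functional antagonism measured in a non-radioactive CHO cell-based assay as inhibition of 5-HT-stimulated cAMP accumulation. IC50 was derived from this inhibition, and Kb values were determined in the same cell-based format. IC50 and Kb are each the mean of two experiments.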

[20] = target: T2, 5-hydroxytryptamine receptor 6; assay: Displacement of [3H]-LSD from cloned human 5HT6 receptor expressed in HEK293 cells; format: cell-based
Summary of the method: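 Human recombinant 5-HT6 receptor expressed in HEK293 cells. Radioligand [3H]-LSD (60–80 Ci/mmol) at 1.5 nM final. Methiothepin mesylate defined non-specific binding and served as reference. Ki values are the average of duplicate determinations, run under a contract lab's standard protocol.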

[21] = target: T3, Alpha-1B adrenergic receptor (Homo sapiens) (UniProt P35368); assay: Inhibition of adrenergic alpha1B receptor at 1 uM by radioligand displacement assay; summary of the method: as §3
T3 sequence (whole entry): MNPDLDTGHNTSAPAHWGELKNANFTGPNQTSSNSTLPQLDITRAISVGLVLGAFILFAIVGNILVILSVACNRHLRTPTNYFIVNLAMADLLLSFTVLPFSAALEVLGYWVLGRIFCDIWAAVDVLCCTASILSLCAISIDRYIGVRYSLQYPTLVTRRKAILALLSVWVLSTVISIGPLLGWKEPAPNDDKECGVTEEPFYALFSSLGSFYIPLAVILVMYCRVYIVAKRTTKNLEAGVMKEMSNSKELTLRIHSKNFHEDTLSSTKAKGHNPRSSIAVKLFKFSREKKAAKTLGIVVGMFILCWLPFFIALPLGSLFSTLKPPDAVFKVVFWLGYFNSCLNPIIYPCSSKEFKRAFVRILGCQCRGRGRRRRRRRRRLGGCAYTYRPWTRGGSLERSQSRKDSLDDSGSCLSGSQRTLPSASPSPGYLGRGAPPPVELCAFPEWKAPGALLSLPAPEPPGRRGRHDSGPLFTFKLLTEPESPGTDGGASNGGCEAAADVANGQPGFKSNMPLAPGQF

[22] = Half life in Wistar rat at 10 mg/kg, po; format: ADME, organism-based; parameters: dose 10 mg/kg, route oral; conditions: in vivo; summary of the method: as §1
Rattus norvegicus = assay: Cognitive enhancing effect in Wistar rat assessed as reversal of time delay-induced memory deficit at 10 mg/kg, po after 60 mins by object recognition test; format: functional, organism-based; parameters: dose 10 mg/kg
Summary of the method: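 Object recognition task in rats. Drug or vehicle (PEG 400 50% v/v, 1 mL/kg) was given orally 60 min before testing, at 10 mg/kg. n = 6–9 per group.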

[23] = Ratio of drug level in brain to plasma at steady state in Wistar rat at 10 mg/kg, po after 1 hr; format: ADME, organism-based; parameters: dose 10 mg/kg, route oral; conditions: read-out: BPR

Compound | AUC(0-t) [1] [ng·h/mL] | bioavailability [2] [%] | Tmax [3] [h] | Cmax [4] [ng/mL] | clearance [5] [mL/min/kg] | Vd [6] [L/kg] | half-life [7] [h] | metabolised at 0.5 h, 2.5 µM [8] [%] | metabolised at 0.5 h, 2.5 µM [9] [%] | IC50 (Cytochrome P450 2D6) [nM] | inhibition at 1 µM (hERG (KCNH2)) [%] | inhibition [10] [%] | inhibition [11] [%] | inhibition [12] [%] | inhibition [13] [%] | inhibition [14] [%] | inhibition [15] [%] | inhibition [16] [%] | inhibition [17] [%] | inhibition [21] [%] | further results
CN1CCN(Cc2cccc3c2ccn3S(=O)(=O)c2ccccc2)CC1 | 23 | 2 | 1.08 | 7.6 | 152 | 19.4 | 1.53 | 100 | 47 | 16800 | 21.1 | 2.85 | 10.1 | 10.2 | 22.6 | 3.92 | 7.26 | 6.73 | 10.9 | 0.99 | IC50 (Cytochrome P450 3A4): 30500 nM; Imax [18]: 99%; IC50 [19]: 234 nM; Kb [19]: 1.02 nM; Ki [20]: 3.24 nM
CN1CCN(Cc2cccc3c2ccn3S(=O)(=O)c2ccccc2Br)CC1 | 217 | 29 | 1.83 | 60 | 220 | 32.6 | 1.76 | 100 | 90 | 19500 | 15.8 | 4.62 | 9.48 | 10.8 | 27.8 | 3.66 | 11.1 | 18.8 | 24 | 2.26 | half-life [22]: 3.17 h; Activity (Rattus norvegicus): Active; Kp at 1 h [23]: 20.3; Imax [18]: 100%; IC50 [19]: 135 nM; Kb [19]: 0.59 nM
O=S(=O)(c1ccccc1Br)n1ccc2c(CN3CCNCC3)cccc21 |  |  |  |  |  |  |  |  |  |  | 24.5 | 8.47 | 9.82 | 6.28 | 8.31 | 5.23 | 12.8 | 18 | 18.7 | 1.13 | Ki [20]: 2.82 nM
CN1CCN(Cc2cccc3c2c(Br)cn3S(=O)(=O)c2ccccc2)CC1 |  |  |  |  |  |  |  |  |  |  | 23 | 5.27 | 2.38 | 6.78 | 35.7 | 3.53 | 5.01 | 8.93 | 19.3 | 2.17 | 
CN1CCN(Cc2cccc3c2c(Cl)cn3S(=O)(=O)c2cccc(Cl)c2)CC1 |  |  |  |  |  |  |  |  |  |  | 20.2 | 1.51 | 9.33 | 13.5 | 28.5 | 20.4 | 12.9 | 19.9 | 17.7 | 0.78 | 
